Bioassay records (PubChem BioAssay)
DNMT1 block – human DNMT1 methyltransferase inhibitors, primary screen, biochemical, molecular beacon, fluorescence, HinP1I cleavage, uHTS; inhibition (reported as % activation of signal), % at 10 µM; 0.83% of 360,000 active; AID 588458, 2011; in the data active = inhibition above about 50%
Target sequence (P26358 504-1616 limits assumed): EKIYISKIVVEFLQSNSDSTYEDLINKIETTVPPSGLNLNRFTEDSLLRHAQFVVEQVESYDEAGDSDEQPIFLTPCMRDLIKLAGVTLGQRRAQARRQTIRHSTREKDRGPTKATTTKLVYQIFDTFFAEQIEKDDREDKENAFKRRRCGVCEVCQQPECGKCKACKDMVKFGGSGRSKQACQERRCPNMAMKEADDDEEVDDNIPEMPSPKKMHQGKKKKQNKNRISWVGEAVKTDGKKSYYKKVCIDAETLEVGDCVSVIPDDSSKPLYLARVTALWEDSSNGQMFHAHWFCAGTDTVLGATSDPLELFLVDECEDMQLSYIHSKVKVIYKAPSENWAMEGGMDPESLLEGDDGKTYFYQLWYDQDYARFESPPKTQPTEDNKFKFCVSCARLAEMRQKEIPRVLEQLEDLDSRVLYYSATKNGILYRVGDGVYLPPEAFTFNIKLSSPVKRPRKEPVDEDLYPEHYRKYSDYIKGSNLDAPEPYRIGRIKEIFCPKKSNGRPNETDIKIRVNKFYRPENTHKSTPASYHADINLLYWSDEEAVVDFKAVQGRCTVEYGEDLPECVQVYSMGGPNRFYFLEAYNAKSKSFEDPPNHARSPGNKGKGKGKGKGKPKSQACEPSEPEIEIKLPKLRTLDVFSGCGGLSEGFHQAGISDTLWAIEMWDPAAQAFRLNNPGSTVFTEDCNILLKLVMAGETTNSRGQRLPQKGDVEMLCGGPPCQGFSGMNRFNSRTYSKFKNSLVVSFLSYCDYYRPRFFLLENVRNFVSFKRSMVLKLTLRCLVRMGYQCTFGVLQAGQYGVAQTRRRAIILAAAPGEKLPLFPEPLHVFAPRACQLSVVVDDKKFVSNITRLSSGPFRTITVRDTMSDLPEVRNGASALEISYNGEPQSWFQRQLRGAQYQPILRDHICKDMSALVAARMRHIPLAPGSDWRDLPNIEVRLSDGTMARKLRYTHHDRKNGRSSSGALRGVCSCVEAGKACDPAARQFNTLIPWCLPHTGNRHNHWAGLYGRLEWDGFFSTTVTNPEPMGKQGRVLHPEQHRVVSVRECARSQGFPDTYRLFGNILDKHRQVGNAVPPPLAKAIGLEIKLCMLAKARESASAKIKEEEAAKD
STEP block – STEP phosphatase inhibitors, primary screen, biochemical, fluorescence intensity, uHTS. recombinant STEP, OMFP fluorogenic substrate. inhibition, % at 20 µM. 0.25% of 360,000 active. AID 588621, 2011;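 active = inhibition at 20 µM, scaled per plate between control wells, above about 37%, limit read from the data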;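 also: 0% = DMSO with enzyme and substrate and 100% = substrate only without enzyme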
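Assay system: isolated STEP enzyme / Timing: 20 min at room temperature, dark / Doses: 20 µM, 1% DMSO / Technique: fluorescence intensity, excitation 480 nm, emission 540 nm / Reagent: fluorogenic phosphatase substrate OMFP at 25 µM final / Measure: percent inhibition scaled to no-enzyme and uninhibited-enzyme controls, plate-pattern corrected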
Scp1 inh – Scp-1 phosphatase inhibitors, primary screen, biochemical, colorimetric, uHTS; 0.88% of 340,000 active; Recombinant Scp1, phosphopeptide, malachite green phosphate absorbance; inhibition, % at 20 µM; Carboxy-terminal domain RNA polymerase II polypeptide A small phosphatase 1 (Homo …; AID 493091, 2011;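 active = inhibition above about 50% at 20 µM, limit read from the data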;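 also: plate controls were DMSO wells with enzyme for no effect and wells lacking enzyme for full effect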
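System: SCP-1 catalytic domain; Reagent: Phospho 17-mer peptide substrate; Doses: one concentration, 20 µM, with 1.0% DMSO; Incubation: 45 min room-temperature reaction, 5 min colour, 30 min stabiliser; Signal: Phosphate-binding colour reagent, absorbance read at 630 nm.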
LMPTP inh – LMPTP phosphatase inhibitors, primary screen, biochemical, fluorescence intensity, uHTS; inhibition, % at 20 µM; 0.22% of 360,000 active; recombinant LMPTP-A, OMFP fluorogenic substrate; Low molecular weight phosphotyrosine protein phosphatase (Homo sapiens), P24666;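 active = compounds that cut the enzyme signal by at least half of the control window in the single-dose screen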;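 also: plate controls were DMSO wells with enzyme plus substrate for no effect and substrate without enzyme for full effect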
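Test system – LMPTP-A enzyme · Amount – LMPTP-A at 0.625 nM final in the reaction · Buffer or medium – Bis-Tris pH 6.0, DTT, detergent · Reagent – OMFP 400 µM · Doses – single 20 µM dose · Schedule – reaction 50 min, room temperature, dark · Detection – fluorescence intensity of OMFP turnover product · Evaluation – percent inhibition versus substrate-only and uninhibited controls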
SUMO1-SIM PPI – modulators of SUMO1 protein-protein interactions, primary screen, biochemical, uHTS; Small ubiquitin-related modifier 1 (Homo sapiens), P63165; SUMO1 binding to a labelled peptide, TR-FRET, 1 h; inhibition, % at 20 µM; 0.33% of 360,000 active; AID 602429, 2012; in the data active = inhibition above about 37%
UBC9 SUMO inh – inhibitors of in vitro SUMOylation cascade, primary screen, biochemical, HTRF, uHTS; SUMO-conjugating enzyme UBC9 (Homo sapiens), P63279; inhibition, % at 35 µM; AID 2006, 2009; HTRF SUMOylation assay, SAE1/SAE2 + UBC9; 0.36% of 290,000 active; in the data active = inhibition above about 50%, passing the limit was not always enough
Scp1 confirm – Scp-1 phosphatase inhibitors, retest, confirmation, biochemical, colorimetric, single concentration. 61% of 2,500 active. AID 540281, 2011. inhibition, % at 20 µM. recombinant SCP-1 catalytic domain, phosphate release, malachite green absorbance. shares compounds with Scp1 inh;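 also: plate controls were DMSO with enzyme for no effect and buffer wells lacking enzyme for full effect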
Scp-1 MG ctr – colorimetric readout interference by compounds, confirmation, artefact control for Scp-1 inhibitor project, biochemical, single concentration. shares compounds with Scp1 inh. Colorimetric interference counterscreen, malachite green absorbance 630 nm. apparent inhibition (interference), % at 20 µM. 2,500 tested, under 10 active;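 also: compounds added after enzyme reaction finished so only phosphate colour detection is probed; plate controls were DMSO wells with completed Scp-1 reaction for no effect and substrate wells lacking enzyme for full effect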
Scp-1 Tm shift – Scp-1 binding by thermal shift, confirmation, orthogonal assay for Scp-1 inhibitor project, biophysical, differential scanning fluorimetry | Recombinant SCP1, Sypro Orange thermal shift Tm | shares compounds with Scp1 inh | thermal shift relative to vanadate control, % at 40 µM | 25% of 1,500 active | AID 540329, 2011;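 active = substances whose mean melting-temperature shift, as a percentage of the reference inhibitor's shift, reaches about 5.3%, limit read from the data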;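 also: 0% = Tm of DMSO wells and 100% = Tm with sodium orthovanadate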
DNMT1 confirm – DNMT1 methyltransferase inhibitor retest, confirmation, biochemical, molecular beacon, fluorescence, single concentration; AID 602385, 2012; DNMT1 molecular beacon HinP1I cleavage; shares compounds with DNMT1 block; inhibition, % at 10 µM; 8% of 2,300 active;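 active = average inhibition of at least 30% in the single-concentration confirmation test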
Beacon interf – shows spectral interference in the DNMT1 beacon assay; activation (fluorescence interference), % at 10 µM; DNMT1 molecular beacon spectral interference counterscreen, fluorescence 485/520; AID 602387; 1% of 2,300 active; shares compounds with DNMT1 block;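 active = activation of at least 30% at 10 µM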;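 also: DNMT1 catalytic domain with a HinP1I cleavage step and a FAM/dabcyl DNA beacon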
STEP conf – STEP phosphatase inhibitor hit confirmation, biochemical, fluorescence intensity, single concentration; recombinant STEP, OMFP fluorogenic substrate; 32% of 520 active; shares compounds with STEP block; inhibition, % at 20 µM; call rule not given here;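 also: 0% = enzyme with substrate plus DMSO and 100% = substrate without enzyme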
An asterisk follows results filed as active; · = no result given. In the library only some 1.9% were active in any assay of this set; here they are far more common.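 The calls were made as follows, unless noted: active = inhibition of at least 30% at 20 µM; inactive = the rest.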

SMILES	DNMT1 block	STEP block	Scp1 inh	LMPTP inh	SUMO1-SIM PPI	UBC9 SUMO inh	Scp1 confirm	Scp-1 MG ctr	Scp-1 Tm shift	DNMT1 confirm	Beacon interf	STEP conf
O=C(c1ccc([N+](=O)[O-])cc1)c1cc2ccc(O)cc2oc1=O	1	53*	72*	22	-29	20	55*	-5	5.7*	·	·	0
Cc1cc(C(=O)N/N=C/c2ccc(-c3cccc(Cl)c3Cl)o2)n[nH]1	52*	61*	61*	49	0	15	88*	-5	2	17	3	0
COc1ccc2cc3c(N)nn(C(=O)c4cccc(F)c4)c3nc2c1	43	96*	96*	26	85*	28	60*	-16	-22	·	·	21*
Oc1[nH]c2ccccc2c1N=Nc1ccccc1	-2	-4	-5	2	-6	36	·	·	·	·	·	·
COc1ccc(-c2noc(CCC(=O)N3CCN(c4ccccc4Cl)CC3)n2)cc1	-4	2	-4	3	3	·	·	·	·	·	·	·
CCCc1cc(=O)oc2cc(OCC(=O)Nc3ccc(S(N)(=O)=O)cc3)ccc12	32	69*	100*	84*	55*	·	85*	-8	2	·	·	65*
CC(/C=N/NC(=O)c1ccc(Br)cc1)=C\c1ccccc1	50*	55*	94*	55*	-4	6	89*	-3	-21	1	2	-2
COc1cccc(CNc2nc(NC(C)C)nc3ccsc23)c1OC	-1	0	·	46	-2	·	·	·	·	·	·	·
COc1cc(/C=N/NC(=O)c2ccccc2O)ccc1OCC(=O)Nc1ccccc1	0	62*	63*	38	11	·	70*	-11	-5	·	·	83*
CC(C)N1CCC(=O)NC1=O	-3	0	-7	0	-1	·	·	·	·	·	·	·
O=c1cc(-c2ccsc2)oc2cc(-c3ccc4c(c3)OCO4)ccc12	61*	46*	68*	68*	7	·	53*	-19	-2	0	-1	7
CC(C)CNC(=O)C(=O)Nc1ccc2c(c1)N(S(=O)(=O)c1cccs1)CCC2	-3	1	-11	1	-2	·	·	·	·	·	·	·
O=C(O)Cc1cccc(=O)c(O)c1C(=O)O	86*	68*	79*	19	18	·	54*	-9	6.3*	·	·	88*
COc1cc(/C=C(\C#N)C(=O)Nc2cccc(C(=O)O)c2)ccc1OCc1ccc(C)cc1	5	61*	86*	0	10	20	72*	-19	1	·	·	6
O=C(O)c1ccc2c(c1)C(=O)N(c1cccc(-c3nc4ccccc4s3)c1)C2=O	1	81*	93*	4	-5	70*	86*	-6	5.4*	·	·	47*
O=C(Cn1nnc(-c2ccc(NC(=O)c3ccccc3F)cc2)n1)NCc1ccc(F)cc1	77*	65*	52*	39	6	34	68*	-15	8.1*	1	-4	20
CC1(C)CC(=O)C(C=NCC2CCN(C(=O)Cc3ccccc3)CC2)=C(O)C1	76*	48*	4	15	70*	8	·	·	·	4	2	0
COc1ccc(-c2ccc(C(=O)Nc3ccc(C(C)C)cc3)c3occc23)c(C)c1	1	2	·	3	0	·	·	·	·	·	·	·
Cc1cc(C)c2c(N)c(C(=O)N3CCc4ccccc4C3)sc2n1	-4	1	1	2	7	9	·	·	·	·	·	·
O=C(Oc1nsnc1N1CCOCC1)N(c1ccccc1)c1ccccc1	1	2	10	0	-1	7	·	·	·	·	·	·
COc1ccc(C(=O)Oc2ccc(/C=N/NC(=O)Cc3ccc([N+](=O)[O-])cc3)cc2)cc1	53*	10	91*	13	0	-9	-11	-14	·	3	2	·
O=C(N/N=C/c1cccnc1)c1ccc(NC(=O)c2cccc(Cl)c2)cc1	-12	94*	70*	21	61*	35	72*	-12	8.4*	·	·	61*
CC(C)(C)Cc1c(-c2cccc(Br)c2)nc2ccc(Br)cn12	3	0	·	1	-6	·	·	·	·	·	·	·
COc1ccc(-c2nnc(SCC(=O)Nc3sc4c(c3C#N)CCCC4)n2-c2ccccc2)cc1	45	2	-8	1	3	3	·	·	·	·	·	·
COc1ccc(CNC(=O)CCCn2nc(C)c([N+](=O)[O-])c2C)cc1OC	0	-2	-1	-1	-1	11	·	·	·	·	·	·
CN(CC(=O)Nc1ccc(F)cc1)C(=O)CN1C(=O)NC(CCc2ccccc2)C1=O (stereo not drawn)	0	-2	·	0	-4	·	·	·	·	·	·	·
C[C@@H]1CN([C@@H](C)CO)C(=O)CCCn2cc(nn2)CO[C@H]1CN(C)S(=O)(=O)c1ccc(Cl)cc1	6	-1	·	-1	3	·	·	·	·	·	·	·
Cc1nc2cc(-c3ccc(Br)cc3)[nH]n2c(=O)c1Cl	7	97*	96*	38	12	-4	20	-7	·	·	·	1
